Source: ChEMBL document CHEMBL3045950, “Design, synthesis, and analysis of the quantitative structure-activity relationships of 4-phenyl-acyl-substituted 3-(2,5-dimethylphenyl)-4-hydroxy-1-azaspiro[4.5]dec-3-ene-2,8-dione derivatives” (2012)

Key:
Format in all cases: functional
[1] = tested on: Aphis fabae; experiment: Insecticidal activity against Aphis fabae (black bean aphid) apterous third-instar nymphae in tender soybean shoots assessed as inhibition activity at 100 mg/L after 72 hr
How it was run: (§1)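 Test solutions were made in N,N-dimethylformamide and diluted to working concentration with distilled water containing TW-80 (0.1 mL L⁻¹). Aphids were dipped following a slightly modified FAO dip test. Assessment was made 72 h after treatment. Each treatment was run three times, and control groups were given water only. Deviation of values was 5%.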

[2] = tested on: Aphis fabae; experiment: Insecticidal activity against Aphis fabae (black bean aphid) apterous third-instar nymphae in tender soybean shoots assessed as inhibition activity at 10 mg/L after 72 hr; how it was run: as §1
[3] = tested on: Tetranychus cinnabarinus; experiment: Larvicidal activity against Tetranychus cinnabarinus (carmine spider mite) fifty third-instar mite larvae assessed as inhibition activity at 100 mg/L after 72 hr
How it was run: (§2)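 Test solutions were made in N,N-dimethylformamide and diluted with distilled water containing TW-80 (0.1 mL L⁻¹). Fifty third-instar larvae were dipped in the dilution for 5 s, and excess liquid was removed. Larvae were then held in an air-conditioned room, and mortality was scored at 72 h. Tests were run in triplicate, and controls were treated with water only.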

[4] = tested on: Tetranychus cinnabarinus; experiment: Larvicidal activity against Tetranychus cinnabarinus ( carmine spider mite ) fifty third-instar mite larvae assessed as inhibition activity at 10 mg/L after 72 hr; how it was run: as §2

Cc1ccc(C)c(C2=C(OC(=O)c3ccc(Cl)cc3)C3(CCC(=O)CC3)NC2=O)c1
inhibition at 100 µg/mL [1]: 68.2%
inhibition at 10 µg/mL [2]: 10.8%
inhibition at 100 µg/mL [3]: 42.9%
inhibition at 10 µg/mL [4]: 9.23%

Cc1ccc(C)c(CC(=O)OC2=C(c3cc(C)ccc3C)C(=O)NC23CCC(=O)CC3)c1
inhibition at 100 µg/mL [1]: 76.2%
inhibition at 10 µg/mL [2]: 37.3%
inhibition at 100 µg/mL [3]: 61.6%
inhibition at 10 µg/mL [4]: 24.6%

Cc1cc(C)c(CC(=O)OC2=C(c3cc(C)ccc3C)C(=O)NC23CCC(=O)CC3)c(C)c1
inhibition at 100 µg/mL [1]: 69.2%
inhibition at 10 µg/mL [2]: 25.2%
inhibition at 100 µg/mL [3]: 39.4%
inhibition at 10 µg/mL [4]: 12.1%

COc1ccc(CC(=O)OC2=C(c3cc(C)ccc3C)C(=O)NC23CCC(=O)CC3)cc1
inhibition at 100 µg/mL [1]: 92.1%
inhibition at 10 µg/mL [2]: 87.3%
inhibition at 100 µg/mL [3]: 80.5%
inhibition at 10 µg/mL [4]: 24.4%

Cc1ccc(C)c(C2=C(OC(=O)Cc3ccc(F)cc3)C3(CCC(=O)CC3)NC2=O)c1
inhibition at 100 µg/mL [1]: 93.7%
inhibition at 10 µg/mL [2]: 69.3%
inhibition at 100 µg/mL [3]: 49%
inhibition at 10 µg/mL [4]: 29.9%

Cc1ccc(C)c(C2=C(OC(=O)Cc3ccccc3Cl)C3(CCC(=O)CC3)NC2=O)c1
inhibition at 100 µg/mL [1]: 96.5%
inhibition at 10 µg/mL [2]: 59.2%
inhibition at 100 µg/mL [3]: 53.5%
inhibition at 10 µg/mL [4]: 28.3%

Cc1ccc(C)c(C2=C(OC(=O)Cc3cccc(Cl)c3)C3(CCC(=O)CC3)NC2=O)c1
inhibition at 100 µg/mL [1]: 44.6%
inhibition at 10 µg/mL [2]: 13.6%
inhibition at 100 µg/mL [3]: 24.7%
inhibition at 10 µg/mL [4]: 3.23%

Cc1ccc(C)c(C2=C(OC(=O)Cc3ccc(Cl)cc3)C3(CCC(=O)CC3)NC2=O)c1
inhibition at 100 µg/mL [1]: 89.8%
inhibition at 10 µg/mL [2]: 47.3%
inhibition at 100 µg/mL [3]: 58%
inhibition at 10 µg/mL [4]: 17.8%

Cc1ccc(C)c(C2=C(OC(=O)Cc3ccc(Cl)cc3Cl)C3(CCC(=O)CC3)NC2=O)c1
inhibition at 100 µg/mL [1]: 85.6%
inhibition at 10 µg/mL [2]: 26.9%
inhibition at 100 µg/mL [3]: 75.9%
inhibition at 10 µg/mL [4]: 31.2%

Cc1ccc(C)c(C2=C(OC(=O)Cc3ccc(Cl)c(Cl)c3)C3(CCC(=O)CC3)NC2=O)c1
inhibition at 100 µg/mL [1]: 97.3%
inhibition at 10 µg/mL [2]: 49.3%
inhibition at 100 µg/mL [3]: 71.7%
inhibition at 10 µg/mL [4]: 28.9%

Cc1ccc(C)c(C2=C(OC(=O)Cc3ccc(Br)cc3)C3(CCC(=O)CC3)NC2=O)c1
inhibition at 100 µg/mL [1]: 47.8%
inhibition at 10 µg/mL [2]: 9.78%
inhibition at 100 µg/mL [3]: 32.5%
inhibition at 10 µg/mL [4]: 5.25%

Cc1ccc(C)c(C2=C(OC(=O)Cc3ccc(C(F)(F)F)cc3)C3(CCC(=O)CC3)NC2=O)c1
inhibition at 100 µg/mL [1]: 98.6%
inhibition at 10 µg/mL [2]: 60%
inhibition at 100 µg/mL [3]: 85.3%
inhibition at 10 µg/mL [4]: 49%

Cc1ccc(C)c(C2=C(OC(=O)Cc3ccc([N+](=O)[O-])cc3)C3(CCC(=O)CC3)NC2=O)c1
inhibition at 100 µg/mL [1]: 92.2%
inhibition at 10 µg/mL [2]: 32.3%
inhibition at 100 µg/mL [3]: 73.8%
inhibition at 10 µg/mL [4]: 16.3%

CCOC(=O)OC1=C(c2cc(C)ccc2C)C(=O)NC12CCC(=O)CC2
inhibition at 100 µg/mL [1]: 93.5%
inhibition at 10 µg/mL [2]: 45.9%
inhibition at 100 µg/mL [3]: 62.3%
inhibition at 10 µg/mL [4]: 30.4%

CCCC(=O)OC1=C(c2cc(C)ccc2C)C(=O)NC12CCC(=O)CC2
inhibition at 100 µg/mL [1]: 98.7%
inhibition at 10 µg/mL [2]: 37.3%
inhibition at 100 µg/mL [3]: 54.7%
inhibition at 10 µg/mL [4]: 19.7%

Cc1ccc(C)c(C2=C(OC(=O)CC(C)(C)C)C3(CCC(=O)CC3)NC2=O)c1
inhibition at 100 µg/mL [1]: 62.1%
inhibition at 10 µg/mL [2]: 21.6%
inhibition at 100 µg/mL [3]: 26.1%
inhibition at 10 µg/mL [4]: 8.76%

C/C=C/C(=O)OC1=C(c2cc(C)ccc2C)C(=O)NC12CCC(=O)CC2
inhibition at 100 µg/mL [1]: 85.6%
inhibition at 10 µg/mL [2]: 34.9%
inhibition at 100 µg/mL [3]: 58.2%
inhibition at 10 µg/mL [4]: 23.4%

Cc1ccc(C)c(C2=C(OC(=O)c3ccccc3)C3(CCC(=O)CC3)NC2=O)c1
inhibition at 100 µg/mL [1]: 91.8%
inhibition at 10 µg/mL [2]: 29.3%
inhibition at 100 µg/mL [3]: 49.8%
inhibition at 10 µg/mL [4]: 18.2%

Cc1ccc(C)c(C2=C(OC(=O)c3ccccc3C)C3(CCC(=O)CC3)NC2=O)c1
inhibition at 100 µg/mL [1]: 25.5%
inhibition at 10 µg/mL [2]: 6.27%
inhibition at 100 µg/mL [3]: 59.4%
inhibition at 10 µg/mL [4]: 17.3%

Cc1ccc(C)c(C2=C(OC(=O)Cc3ccccc3)C3(CCC(=O)CC3)NC2=O)c1
inhibition at 100 µg/mL [1]: 95.6%
inhibition at 10 µg/mL [2]: 62.8%
inhibition at 100 µg/mL [3]: 66.8%
inhibition at 10 µg/mL [4]: 38.9%

Cc1ccc(CC(=O)OC2=C(c3cc(C)ccc3C)C(=O)NC23CCC(=O)CC3)cc1
inhibition at 100 µg/mL [1]: 73.5%
inhibition at 10 µg/mL [2]: 48.4%
inhibition at 100 µg/mL [3]: 70.8%
inhibition at 10 µg/mL [4]: 21.8%

CCC(C)(C)C(=O)OC1=C(c2ccc(Cl)cc2Cl)C(=O)OC12CCCCC2 [SPIRODICLOFEN]
inhibition at 100 µg/mL [1]: 60.3%
inhibition at 10 µg/mL [2]: 19.4%
inhibition at 100 µg/mL [3]: 70.6%
inhibition at 10 µg/mL [4]: 36.7%

Cc1cc(C)c(C2=C(OC(=O)CC(C)(C)C)C3(CCCC3)OC2=O)c(C)c1 [SPIROMESIFEN]
inhibition at 100 µg/mL [1]: 62.5%
inhibition at 10 µg/mL [2]: 14.3%
inhibition at 100 µg/mL [3]: 80.2%
inhibition at 10 µg/mL [4]: 42.1%

CCOC(=O)OC1=C(c2cc(C)ccc2C)C(=O)N[C@]12CC[C@@H](OC)CC2 [SPIROTETRAMAT]
inhibition at 100 µg/mL [1]: 100%
inhibition at 10 µg/mL [2]: 96.8%
inhibition at 100 µg/mL [3]: 75%
inhibition at 10 µg/mL [4]: 26.3%
